According to PubChem BioAssay AID623885 (Vanderbilt Specialized Chemistry Center, 2012):
Active and inactive are the calls of the source.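 Rule for the calls: active = mean half-maximal effective concentration under 30 µM; inactive = the rest.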

Target: Metabotropic glutamate receptor 3 (Rattus norvegicus) (UniProt P31422)
Experiment: rat mGlu3 negative modulators or antagonists, dose response, thallium flux, HEK/GIRK cells (AID 623885)
Conditions: HEK293 GIRK rat mGlu3, thallium flux fluorescence; at 30 µM (top of the series)
Method in brief: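 System: HEK cells stably co-expressing GIRK channels, M4 muscarinic receptor, rat mGlu3 / Medium: HEPES-buffered HBSS / Incubation: dye loading 1 h room temperature, compounds ~2.5 min / Measured by: thallium influx through GIRK, FluoZin-2 AM fluorescence / Probe or stimulus: thallium buffer ± agonist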

Metabotropic glutamate receptor 3 (Rattus norvegicus), sequence (P31422 whole entry, looked up): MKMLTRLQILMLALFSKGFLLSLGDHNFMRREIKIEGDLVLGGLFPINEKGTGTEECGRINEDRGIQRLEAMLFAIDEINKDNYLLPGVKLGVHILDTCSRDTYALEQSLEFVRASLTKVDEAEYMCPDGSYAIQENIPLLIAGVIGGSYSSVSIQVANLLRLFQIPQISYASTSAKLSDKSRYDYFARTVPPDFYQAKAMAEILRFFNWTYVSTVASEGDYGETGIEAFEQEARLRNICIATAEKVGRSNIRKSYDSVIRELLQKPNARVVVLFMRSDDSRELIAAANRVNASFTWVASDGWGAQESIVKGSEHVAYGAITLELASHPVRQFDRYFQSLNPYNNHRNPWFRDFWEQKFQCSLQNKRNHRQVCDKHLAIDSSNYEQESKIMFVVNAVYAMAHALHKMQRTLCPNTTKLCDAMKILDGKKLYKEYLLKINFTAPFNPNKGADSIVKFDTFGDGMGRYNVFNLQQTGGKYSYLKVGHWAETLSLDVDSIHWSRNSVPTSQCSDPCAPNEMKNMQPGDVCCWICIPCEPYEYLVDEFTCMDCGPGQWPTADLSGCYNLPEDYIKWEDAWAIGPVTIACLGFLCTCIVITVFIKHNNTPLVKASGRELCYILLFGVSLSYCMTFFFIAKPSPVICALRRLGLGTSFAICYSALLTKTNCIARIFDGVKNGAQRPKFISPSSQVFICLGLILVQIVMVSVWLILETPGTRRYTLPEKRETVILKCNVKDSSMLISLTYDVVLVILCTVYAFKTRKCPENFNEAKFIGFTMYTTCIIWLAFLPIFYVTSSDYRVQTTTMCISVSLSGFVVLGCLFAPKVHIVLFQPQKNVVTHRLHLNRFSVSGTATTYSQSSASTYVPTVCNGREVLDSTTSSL

percent of glutamate max response	Compound
43.7	O=Cc1ccccc1C#Cc1ccc(C(=O)N2CCC(O)CC2)cc1
inactive	COc1ccc(C#Cc2ccc(C(=O)NCCCO)cc2)cc1
10.8	Cc1ccccc1C#Cc1ccc(C(=O)N2CCC(O)CC2)cc1
34	O=C(c1ccc(C#CCC2CCCC2)cc1)N1CCC(O)CC1
11.6	O=C(c1ccc(C#Cc2ccccc2)cc1)N1CCC(O)CC1
inactive	CC(C)(O)C#Cc1ccc(C(=O)N2CCC(O)CC2)cc1
inactive	Cn1ccnc1C#Cc1ccc(C(=O)N2CCC(O)CC2)cc1
76.2	COc1ccc(C#Cc2ccc(C(=O)N3CC(O)C3)cc2)cc1
inactive	CC(=O)OCC#Cc1ccc(C(=O)N2CCC(O)CC2)cc1
inactive	CC(O)CC#Cc1ccc(C(=O)N2CCC(O)CC2)cc1 (stereo not given)
